Assay results: article PMC5891368 (European journal of medicinal chemistry, 2018)
Entries after “also recorded” stand apart in the source; their conditions may differ.

How the values were obtained:
xylene-induced ear edema [1] = conditions: mouse, in vivo; cited from earlier work
MDA-MB-231 cells [2] = assay: Matrigel invasion assay induced by CXCR4/CXCL12; format: cell-based; conditions: Homo sapiens, MDA-MB-231, 22 h, read-out: inhibition of Matrigel invasion
In short: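 MDA-MB-231 cells were pre-treated with test compound at 100 nM and then seeded in the top chamber of a Matrigel invasion chamber in serum-free medium. CXCL12α at 200 ng/mL in the bottom chamber served as chemoattractant. After 22 h in a humidified incubator, non-invading cells were swabbed off. Invading cells were methanol-fixed, stained with H&E and counted to give percent invasion.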

xylene-induced ear edema [3] = assay: xylene-induced ear edema model; format: in vivo, mouse; conditions: after treatment with compound
184A1N4 cells = assay: cytotoxicity, cell viability; format: cell-based; conditions: 184A1N4 (CXCR4-negative); MTT; 72 h
In short: (§1)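 Cells were seeded at 3000 per well in 96-well plates and grown 24 h at 37 °C in a CO2 incubator. They were then exposed at 37 °C to test compound or vehicle control. CellTiter 96AQ (MTT-type) reagent was added for a further 2 h, and absorbance was read at 490 nm.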

phosphorylation of Akt = assay: Western blot, CXCL12 induced phosphorylation of Akt; format: cell-based; conditions: dose-dependent
In short: (§2)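 Rabbit monoclonal primaries (1:500, overnight, 4 °C) were phospho-Akt Ser473 with pan-Akt for Akt, and phospho-p44/42 MAPK Thr202/Tyr204 with total p44/42 for p44/42. Detection used HRP goat anti-rabbit (1:10000, 1 h) and enhanced chemiluminescence.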

MDA-MB-231 cells [4] = assay: cytotoxicity, cell viability; format: cell-based, human; conditions: MDA-MB-231 (CXCR4-positive); up to 10 μM; MTT
In short: as §1

MCF-10A cells = assay: cytotoxicity, cell viability; format: cell-based; conditions: up to 10 μM, MTT
MCF-7 cells = assay: cytotoxicity, cell viability; format: cell-based; conditions: MCF-7 (CXCR4-positive); MTT; 72 h
In short: as §1

AC1-ExR cells = assay: cytotoxicity, cell viability; format: cell-based; conditions: AC1-ExR (CXCR4-positive); MTT; 72 h
In short: as §1

SKBR3 cells = assay: cytotoxicity, cell viability; format: cell-based; conditions: SKBR3 (CXCR4-positive); MTT; 72 h
In short: as §1

[5] = test system: phosphorylation of p44/42; assay: Western blot, CXCL12 induced phosphorylation of p44/42; format: cell-based
In short: as §2

SMILES | toxicity in this animal model (xylene-induced ear edema [1]) | inhibition at 0.1 µM (MDA-MB-231 cells [2]) [%] | number of inflammatory cells in inflammatory tissues (histological analysis) (xylene-induced ear edema [3]) | swollen volume and thickness of the mouse ear (histological analysis) (xylene-induced ear edema [3]) | antiproliferative activity / cytotoxicity (184A1N4 cells) | active concentration for inhibition of Akt phosphorylation (phosphorylation of Akt) [nM] | antiproliferative activity / cytotoxicity (MDA-MB-231 cells [4]) | antiproliferative activity / cytotoxicity (MCF-10A cells) | antiproliferative activity / cytotoxicity (MCF-7 cells) | antiproliferative activity / cytotoxicity (AC1-ExR cells) | antiproliferative activity / cytotoxicity (SKBR3 cells) | concentration suppressing phosphorylation of p44 [5] [nM]
c1cc(CN2CCCNCCNCCCNCC2)ccc1CN1CCCNCCNCCCNCC1 [AMD3100] | serious toxicity | 55 | – | – | – | – | – | – | – | – | – | –
O=C(NCc1ccc(CNS(=O)(=O)c2ccccc2)cc1)c1ccc(CNc2ncccn2)cc1 [Compound 7a, N-(4-(phenylsulfonamidomethyl)benzyl)-4-((pyrimidin-2-ylamino)methyl)benzamide] | – | – | significantly decreased | significantly reduced | no statistically significant differences | 1 | did not inhibit the proliferation; also recorded: no statistically significant differences | did not inhibit the proliferation | no statistically significant differences | no statistically significant differences | no statistically significant differences | 0.1
